Screens as filed in PubChem.
An excerpt weighted towards active compounds, which were near 3.5% of everything screened.
MrgX1 PAM = allosterically activates human MrgX1 receptor signaling | B-score at 10 µM | Q96LB2 | AID 588675 | MrgX1-HEK293, Fluo-4 calcium flux, FDSS; stronger effect = higher value | hit rate 0.63% among 310,000;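 active = plate-corrected calcium response at least 3 library SD above typical, normal starting fluorescence, not activating the receptor alone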;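 note: compound read alongside a low EC10 to EC30 dose of BAM8-22 agonist; peak minus trough fluorescence over baseline measured at the second addition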
RGS4 act = RGS4 potentiation or activation; HEK293 M3R/inducible RGS4, carbachol calcium flux Fluo4; stronger effect = lower value; B-score at 10 µM; hit rate 0.92% among 310,000;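 active = B-score of the integrated calcium signal more than 4 SD below the library mean, with starting fluorescence not abnormally high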;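 note: negative B-score means reduced calcium response which marks RGS4 activation or potentiation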
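Reagent: ECmax carbachol challenge; Test system: M3R-expressing HEK293 line, RGS4 induced by doxycycline; Schedule: overnight RGS4 induction, 30 min dye load 37 °C, 20 min compound RT; Detection: calcium dye Fluo4 fluorescence; Read-out: Agonist-evoked peak-minus-minimum fluorescence over baseline, integrated ratio, B score.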
MrgX1 antag = antagonists of human MrgX1 receptor; Q96LB2; MRGX1-HEK293 calcium flux, Fluo-4, BAM8-22 antagonism; stronger effect = lower value; B-score at 10 µM; hit rate 1.3% among 310,000;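 active = calcium-response B-score plate-corrected more than 3 library SD below zero, starting fluorescence within 5 deviations, no agonist response on first addition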;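 note: peak minus trough fluorescence over baseline after final BAM8-22 challenge near maximal dose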
RGS4 block = human RGS4 inhibition; P49798; AID 463165; HEK293 M3R/RGS4 inducible, Fluo-4 calcium flux; stronger effect = higher value; triggered by carbachol at its EC20; hit rate 0.45% among 310,000; B-score at 10 µM;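 active = B-score, a plate-corrected calcium signal, over three deviations above library mean, with baseline fluorescence within five deviations of library mean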;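 note: RGS4 expression induced by doxycycline in cells with stable M3 receptor; B-score is computed from the integrated fluorescence ratio over baseline after carbachol; higher B-score means a larger calcium signal and so more RGS4 inhibition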
Target sequence (P49798 whole entry, looked up): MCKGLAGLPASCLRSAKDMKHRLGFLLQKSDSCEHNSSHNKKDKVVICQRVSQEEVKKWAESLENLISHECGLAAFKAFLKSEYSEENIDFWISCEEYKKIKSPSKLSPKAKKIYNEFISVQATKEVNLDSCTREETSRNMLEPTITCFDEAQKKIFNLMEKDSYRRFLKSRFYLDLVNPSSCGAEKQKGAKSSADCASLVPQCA
MrgX1 agonist = human MrgX1 receptor agonism, primary screen | Q96LB2 | hit rate 0.44% among 310,000 | AID 588627 | B-score at 10 µM | MrgX1-HEK293 cells, Fluo-4 calcium fluorescence, agonist mode; stronger effect = higher value;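 active = calcium response B-score plate-corrected fluorescence ratio at least 3 library SD, with starting fluorescence B-score inside 5 SD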
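Material: MrgX1-expressing HEK293 cells / Dosing: compound as first of three additions / Incubation: overnight seeding, then 1 h dark dye loading / Signal: Fluo-4 NW calcium fluorescence / Evaluation: B-scored fluorescence response ratio / Benchmarks: positive and negative control wells on each plate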
* marks the source's active call; other numbers are inactive results; i = inactive; . = not tested or not shown.

SMILES | MrgX1 PAM | RGS4 act | MrgX1 antag | RGS4 block | MrgX1 agonist
CC(C)N1CCc2c(sc(NC(=O)c3cc(-c4cccs4)nc4ccccc34)c2C(N)=O)C1 | i | -11.3* | i | i | i
CC(C)Cc1ccc(C(C)C(N)=Nc2ccc(O)cc2)cc1 (stereo not given) | 9.96* | i | i | i | i
Cc1cc(C(=O)NNS(=O)(=O)c2ccc(F)cc2)nn1C(C)(C)C | i | i | i | i | i
CC1(C)C(=O)OC(c2cccn2-c2ccc([N+](=O)[O-])cc2)C(C)(C)C1=O (stereo not given) | i | i | -5.05* | i | i
O=c1ccnc(Sc2ncccc2[N+](=O)[O-])[nH]1 | i | i | -5.04* | i | i
Cc1nc(NCC(c2ccccc2)N(C)C)c2c(C)c(C)sc2n1 (stereo not given) | i | -9.54* | i | i | i
CCCCc1ccc(N=N/C(C(=O)Nc2ccccc2OC)=C(/C)O)cc1 | i | i | -9.09* | i | i
N#Cc1c(-c2ccccc2F)cc(C2CC2)nc1SCC(=O)c1cccs1 | i | i | i | i | i
O=C1/C(=C\c2cccc([N+](=O)[O-])c2O)SC(=S)N1Cc1ccccc1 | i | i | -8.03* | i | i
C=CCN1C(=O)/C(=C/c2ccsc2)SC1=S | i | i | i | i | i
O=C(CSCc1cnn(-c2ccccc2)c1-n1cccc1)NCc1ccc2c(c1)OCO2 | . | -7.31* | . | i | .
CCN(CCCC(=O)c1ccc(F)cc1)CCc1ccccc1 | i | -7.1* | i | i | i
Cc1ccc(C(=O)NN2CCOCC2)cc1 | i | i | -4.96* | i | i
Cc1cc(/C=C(/C#N)c2nc3ccccc3[nH]2)c(C)n1-c1cccc([N+](=O)[O-])c1 | i | -7.13* | i | i | i
O=C(Cn1nnc2ccccc2c1=O)NCCc1ccc(F)cc1 | i | i | -4.98* | i | i
Cc1noc(C)c1COC(=O)c1cccc(S(=O)(=O)N2c3ccccc3CC2C)c1 (stereo not given) | i | -7.4* | i | i | i
Cc1ccc(-c2nn(-c3cc(N4CCNCC4)ccc3[N+](=O)[O-])c(=O)c3ccccc23)cc1 | i | i | i | i | i
Cc1ccc(S(=O)(=O)/N=C2/NC(=O)/C(=C/c3cccnc3)S2)cc1 | i | i | i | i | 31.1*
COc1ccc(OC)c(/C=C2\Oc3cc(OCC(=O)N4CC(O)C[C@H]4C(=O)O)ccc3C2=O)c1 (stereo not given in full) | 13.9* | i | i | i | i
Cc1ccc(-c2noc(-c3cc(C(C)(C)C)nn3Cc3ccccc3)n2)cc1 | i | i | -6.85* | i | i
Cc1ccc(S(=O)(=O)N2CCOCC2)cc1NC(=O)COc1ncnc2ccccc12 | i | i | i | i | i
CCC1(c2ccc(F)cc2)NC(=O)N(CC(=O)Nc2ccccc2Cl)C1=O (stereo not given) | i | i | i | i | i
Cc1ccc(OCc2n[nH]c(=S)n2-c2ccc(Cl)cc2)cc1 | i | i | i | i | i
CCCCCCc1cc2cc(-c3nnc(-c4cc(OC)c(OC)c(OC)c4)o3)c(=O)oc2cc1O | i | i | i | i | 79.9*
C/C(CC(=O)Nc1ccccn1)=N\NC(=O)c1cnccn1 | i | i | i | i | i
SMILES | MrgX1 PAM | RGS4 act | MrgX1 antag | RGS4 block | MrgX1 agonist
CCn1ccnc1CN1CCc2c([nH]c3ccccc23)C1C1CCCCC1 (stereo not given) | i | -7.57* | i | i | i
CCOc1ccccc1CNS(=O)(=O)c1cc(-c2cc(C)no2)ccc1OC | i | i | i | i | i
COc1ccccc1/C(O)=C(\C#N)c1nc2ccccc2[nH]1 | i | i | i | i | i
O=c1c2ccc([N+](=O)[O-])cc2ncn1CCOc1ccc(Cl)cc1 | i | -8.16* | i | i | i
Oc1ccc(N=Nc2cccc(Cl)c2)cc1C=Nc1ccc(N2CCOCC2)cc1 | . | i | . | 8.7* | .
COc1ccc(CN2CC(C(=O)NCCCN3CCCCC3)CC2=O)cc1 (stereo not given) | i | i | i | i | i
CCC(C)Nc1nc2c(C)cccn2c(=O)c1C=Nc1ccc(OC)cc1 (stereo not given) | i | i | i | i | i
